Reference: ChEMBL document CHEMBL1123764, “Long-acting angiotensin II inhibitors containing hexafluorovaline in position 8” (J Med Chem, 1987)

Legend:
Rattus norvegicus [1] = organism: Rattus norvegicus; assay: Time course for AII (6 ng) induced pressor response in rats to return to 50% of pretreatment level after a bolus injection of 3 microg; type: functional, organism-based
Method in brief: (§1)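 Female Wistar rats were anesthetized with pentobarbital sodium (30 mg/kg), vagotomized, cannulated in the carotid artery and femoral vein, and given pentolinium tartrate (5 mg/200 g). After a bolus injection of inhibitor, 6 ng AII was injected at 15-min intervals while blood pressure was recorded by transducer. The read-out is the time for the pressor response to recover to 50% of pretreatment.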

Rattus norvegicus [2] = organism: Rattus norvegicus; assay: Time course for AII (6 ng) induced pressor response in rats to return to 50% of pretreatment level after a bolus injection of 1 microg; type: functional, organism-based; method in brief: as §1
Rattus norvegicus [3] = organism: Rattus norvegicus; assay: Time course for AII (6 ng) induced pressor response in rats to return to 50% of pretreatment level after a bolus injection of 10 microg; type: functional, organism-based; method in brief: as §1
Rattus norvegicus [4] = organism: Rattus norvegicus; assay: Time course for AII (6 ng) induced pressor response in rats to return to 50% of pretreatment level after a bolus injection of 50 microg; type: functional, organism-based; method in brief: as §1
Rattus norvegicus [5] = organism: Rattus norvegicus; assay: Time course for AII (6 ng) induced pressor response in rats to return to 50% of pretreatment level after a bolus injection of 30 microg; type: functional, organism-based; method in brief: as §1
Oryctolagus cuniculus [6] = organism: Oryctolagus cuniculus; assay: Dose required to produce(to produce 25% maximal response) In vitro agonistic activity against angiotensin II in rabbit aorta; type: functional
Method in brief: (§2)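 Isolated rabbit aorta or rat stomach strips were used. Agonist activity (%) is the AII dose producing 25% of maximal response divided by the analogue dose producing the same response. Each value comes from 3 experiments.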

Rattus norvegicus [7] = organism: Rattus norvegicus; assay: Dose required to produce(to produce 25% maximal response) In vitro agonistic activity against angiotensin II in rat stomach; type: functional; method in brief: as §2
Rattus norvegicus [8] = organism: Rattus norvegicus; assay: In vitro agonistic activity against angiotensin II was determined to produce 25% maximal response in rat stomach at a dose of 10 ng/mL; type: functional
Oryctolagus cuniculus [9] = organism: Oryctolagus cuniculus; assay: In vitro antagonistic activity against angiotensin II was determined to produce 25% maximal response in rabbit aorta at a dose of 50 ng/mL
Rattus norvegicus [10] = organism: Rattus norvegicus; assay: In vitro agonistic activity against angiotensin II was determined to produce 25% maximal response in rat stomach at a dose of 50 ng/mL; type: functional
Oryctolagus cuniculus [11] = organism: Oryctolagus cuniculus; assay: In vitro antagonistic activity against angiotensin II was determined to produce 25% maximal response in rabbit aorta at a dose of 10 ng/mL
Rattus norvegicus [12] = organism: Rattus norvegicus; assay: Antagonism determined in rat stomach against AII; type: functional; settings: read-out: pA2 (converted)
Oryctolagus cuniculus [13] = organism: Oryctolagus cuniculus; assay: Antagonism determined in rabbit aorta against AII; type: functional; settings: read-out: pA2 (converted)
Rattus norvegicus [14] = organism: Rattus norvegicus; assay: Time course for AII (6 ng) induced pressor response in rats to return to 50% of pretreatment level after a bolus injection of 5 microg; type: functional, organism-based; method in brief: as §1
Rattus norvegicus [15] = organism: Rattus norvegicus; assay: Time course for AII (6 ng) induced pressor response in rats to return to 50% of pretreatment level after a bolus injection of 100 microg; type: functional, organism-based; method in brief: as §1
Rattus norvegicus [16] = organism: Rattus norvegicus; assay: Antagonistic potency determined in rat stomach at 1 ng/mL expressed as dose ratio of AII to produce 25% of control maximal response; type: functional
Oryctolagus cuniculus [17] = organism: Oryctolagus cuniculus; assay: Antagonistic potency determined in rabbit aorta at 1 ng/mL expressed as dose ratio of AII to produce 25% of control maximal response; type: functional
Rattus norvegicus [18] = organism: Rattus norvegicus; assay: Dose required to produce( 25% maximal response) In vitro agonistic activity against angiotensin II in rat stomach; type: functional; method in brief: as §2
Oryctolagus cuniculus [19] = organism: Oryctolagus cuniculus; assay: Dose required to produce(25% maximal response) In vitro agonistic activity against angiotensin II in rabbit aorta; type: functional; method in brief: as §2
Oryctolagus cuniculus [20] = organism: Oryctolagus cuniculus; assay: Antagonistic potency determined in rabbit aorta at 10 ng/mL expressed as dose ratio of AII to produce 25% of control maximal response; type: functional
Rattus norvegicus [21] = organism: Rattus norvegicus; assay: Antagonistic potency determined in rat stomach at 10 ng/mL expressed as dose ratio of AII to produce 25% of control maximal response; type: functional

CNCC(=O)N[C@@H](CCCN=C(N)N)C(=O)N[C@H](C(=O)N[C@@H](Cc1ccc(O)cc1)C(=O)N[C@H](C(=O)N[C@@H](Cc1c[nH]cn1)C(=O)N1CCC[C@H]1C(=O)N[C@@H](C(=O)O)C(C(F)(F)F)C(F)(F)F)C(C)C)C(C)C [listing 1 of 3 here]
Recovery time (Rattus norvegicus [1]): 32.3 min | Recovery time (Rattus norvegicus [2]): 12.5 min | Recovery time (Rattus norvegicus [3]): 60.1 min

CNCC(=O)N[C@@H](CCCN=C(N)N)C(=O)N[C@H](C(=O)N[C@@H](Cc1ccc(O)cc1)C(=O)N[C@H](C(=O)N[C@@H](Cc1c[nH]cn1)C(=O)N1CCC[C@H]1C(=O)N[C@H](CC(C)C)C(=O)O)C(C)C)C(C)C
Recovery time (Rattus norvegicus [1]): 13.5 min | Recovery time (Rattus norvegicus [3]): 23.6 min | Recovery time (Rattus norvegicus [4]): 37.6 min | Recovery time (Rattus norvegicus [5]): 34.5 min

H-DRVYVHPF-OH [[Val5] - ANGIOTENSIN II]
Activity (Oryctolagus cuniculus [6]): 100% | Activity (Rattus norvegicus [7]): 100%

CNCC(=O)N[C@@H](CCCN=C(N)N)C(=O)N[C@H](C(=O)N[C@@H](Cc1ccc(O)cc1)C(=O)N[C@H](C(=O)N[C@@H](Cc1c[nH]cn1)C(=O)N1CCC[C@H]1C(=O)N[C@@H](C(=O)O)C(C(F)(F)F)C(F)(F)F)C(C)C)C(C)C [listing 2 of 3 here]
Potency (Rattus norvegicus [8]): 2 | Dose ratio (Oryctolagus cuniculus [9]): 42 | Potency (Rattus norvegicus [10]): 4.1 | Activity (Oryctolagus cuniculus [6]): 0% | Dose ratio (Oryctolagus cuniculus [11]): 2.1 | Activity (Rattus norvegicus [7]): 0.03%

CNCC(=O)N[C@@H](CCCN=C(N)N)C(=O)N[C@H](C(=O)N[C@@H](Cc1ccc(O)cc1)C(=O)N[C@H](C(=O)N[C@@H](Cc1c[nH]cn1)C(=O)N1CCC[C@H]1C(=O)N[C@@H](CC(C)C)C(=O)O)C(C)C)C(C)C
Kb (Rattus norvegicus [12]): 2.51 nM | Kb (Oryctolagus cuniculus [13]): 1.95 nM

CNCC(=O)N[C@@H](CCCN=C(N)N)C(=O)N[C@H](C(=O)N[C@@H](Cc1ccc(O)cc1)C(=O)N[C@H](C(=O)N[C@@H](Cc1c[nH]cn1)C(=O)N1CCC[C@H]1C(=O)N[C@H](C(=O)O)C(C(F)(F)F)C(F)(F)F)C(C)C)C(C)C [listing 1 of 3 here]
Recovery time (Rattus norvegicus [1]): 19 min | Recovery time (Rattus norvegicus [2]): 5.8 min | Recovery time (Rattus norvegicus [14]): 40.6 min | Recovery time (Rattus norvegicus [3]): 73.6 min

CNCC(=O)N[C@@H](CCCNC(=N)N)C(=O)N[C@H](C(=O)N[C@@H](Cc1ccc(O)cc1)C(=O)N[C@H](C(=O)N[C@@H](Cc1cnc[nH]1)C(=O)N1CCC[C@H]1C(=O)N[C@@H](C)C(=O)O)C(C)C)C(C)C
Recovery time (Rattus norvegicus [15]): 18 min | Recovery time (Rattus norvegicus [3]): 11 min | Recovery time (Rattus norvegicus [5]): 13.7 min

CNCC(=O)N[C@@H](CCCN=C(N)N)C(=O)N[C@H](C(=O)N[C@@H](Cc1ccc(O)cc1)C(=O)N[C@H](C(=O)N[C@@H](Cc1c[nH]cn1)C(=O)N1CCC[C@H]1C(=O)N[C@H](C(=O)O)C(C(F)(F)F)C(F)(F)F)C(C)C)C(C)C [listing 2 of 3 here]
Potency (Rattus norvegicus [16]): 2.2 | Potency (Oryctolagus cuniculus [17]): 6.1 | Activity (Rattus norvegicus [18]): 0.8% | Activity (Oryctolagus cuniculus [19]): 1.1% | Potency (Oryctolagus cuniculus [20]): 294 | Potency (Rattus norvegicus [21]): 51.7

CNCC(=O)N[C@@H](CCCN=C(N)N)C(=O)N[C@H](C(=O)N[C@@H](Cc1ccc(O)cc1)C(=O)N[C@H](C(=O)N[C@@H](Cc1c[nH]cn1)C(=O)N1CCC[C@H]1C(=O)N[C@H](C(=O)O)C(C(F)(F)F)C(F)(F)F)C(C)C)C(C)C [listing 3 of 3 here]
Kb (Rattus norvegicus [12]): 0.851 nM | Kb (Oryctolagus cuniculus [13]): 0.832 nM

CNCC(=O)N[C@@H](CCCN=C(N)N)C(=O)N[C@H](C(=O)N[C@@H](Cc1ccc(O)cc1)C(=O)N[C@H](C(=O)N[C@@H](Cc1c[nH]cn1)C(=O)N1CCC[C@H]1C(=O)N[C@@H](C(=O)O)C(C(F)(F)F)C(F)(F)F)C(C)C)C(C)C [listing 3 of 3 here]
Kb (Rattus norvegicus [12]): 7.94 nM | Kb (Oryctolagus cuniculus [13]): 7.94 nM
